Data published in ChEMBL document CHEMBL3286129, “Optimization of peptidomimetic boronates bearing a P3 bicyclic scaffold as proteasome inhibitors” (Eur J Med Chem, 2014).
The source made the active and inactive calls. No cut-off for these calls is given here.

Key:
Chymotrypsinogen A = Chymotrypsinogen A (Bos taurus, UniProt P00766); experiment: Inhibition of bovine pancreatic alpha-chymotrypsin using Suc-Leu-Leu-Val-Tyr-AMC as substrate by fluorescence assay
Method in brief: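 Enzyme incubated at 20 °C in 50 mM Tris pH 8.0, 100 mM NaCl, 5 mM EDTA, 7.5% DMSO with varied inhibitor concentrations. Substrate hydrolysis followed for 10 min. Ki from progress curves; mean of three determinations.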

[1] = target: Proteasome Macropain subunit (Homo sapiens) (UniProt P49721); experiment: Inhibition of trypsin-like activity of 20S proteasome in human erythrocytes using Boc-Leu-Arg-Arg-AMC as substrate by fluorescence assay; type: cell-based
Method in brief: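 Human 20S proteasome 0.0025 mg/mL at 30 °C in 50 mM Tris pH 7.4, 50 mM NaCl, 0.5 mM EDTA, 0.03% SDS, 7.5% DMSO. Varied inhibitor concentrations; AMC release monitored continuously for 10 min, ex 380/em 460 nm. Ki derived from progress-curve IC50 fit.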

[2] = Growth inhibition of human UACC62 cells; type: functional; details: UACC-62
SN12C = experiment: Growth inhibition of human SN12C cells; type: functional
NCI-H23 = experiment: Growth inhibition of human NCI-H23 cells; type: functional
[3] = Growth inhibition of human BT549 cells; type: functional; details: BT-549
U-251 = experiment: Growth inhibition of human U251 cells; type: functional
NCI-H460 = experiment: Growth inhibition of human NCI-H460 cells; type: functional
SK-MEL-5 = experiment: Growth inhibition of human SK-MEL-5 cells; type: functional
[4] = Growth inhibition of human UACC257 cells; type: functional; details: UACC-257
[5] = Growth inhibition of human HCT15 cells; type: functional; details: HCT-15
Malme-3M = experiment: Growth inhibition of human MALME-3M cells; type: functional
[6] = Growth inhibition of human HCC2998 cells; type: functional; details: HCC 2998
[7] = Growth inhibition of human HOP92 cells; type: functional; details: HOP-92
[8] = Growth inhibition of human OVCAR8 cells; type: functional; details: OVCAR-8
[9] = Growth inhibition of human NCI-ADR-RES cells; type: functional
DU-145 = experiment: Growth inhibition of human DU145 cells; type: functional
HCT-116 = experiment: Growth inhibition of human HCT116 cells; type: functional
M14 = experiment: Growth inhibition of human M14 cells; type: functional
[10] = Growth inhibition of human OVCAR4 cells; type: functional; details: OVCAR-4
SK-MEL-28 = experiment: Growth inhibition of human SK-MEL-28 cells; type: functional
[11] = Growth inhibition of human UO31 cells; type: functional; details: UO-31
A549 = experiment: Growth inhibition of human A549/ATCC cells; type: functional
NCI-H522 = experiment: Growth inhibition of human NCI-H522 cells; type: functional
[12] = Growth inhibition of human MOLT4 cells; type: functional; details: MOLT-4
[13] = Growth inhibition of human LOXIMVI cells; type: functional; details: LOX IMVI
K562 = experiment: Growth inhibition of human K562 cells; type: functional
COLO 205 = experiment: Growth inhibition of human COLO205 cells; type: functional
786-0 = experiment: Growth inhibition of human 786-0 cells; type: functional
T47D = experiment: Growth inhibition of human T47D cells; type: functional
IGROV-1 = experiment: Growth inhibition of human IGROV1 cells; type: functional
NCI-H322M = experiment: Growth inhibition of human NCI-H322M cells; type: functional
[14] = Growth inhibition of human OVCAR3 cells; type: functional; details: OVCAR-3
ACHN = experiment: Growth inhibition of human ACHN cells; type: functional
SK-OV-3 = experiment: Growth inhibition of human SKOV3 cells; type: functional
MDA-MB-231 = experiment: Growth inhibition of human MDA-MB-231 cells; type: functional
TK-10 = experiment: Growth inhibition of human TK10 cells; type: functional
SNB-75 = experiment: Growth inhibition of human SNB75 cells; type: functional
HL-60(TB) = experiment: Growth inhibition of human HL-60(TB) cells; type: functional
[15] = Growth inhibition of human OVCAR5 cells; type: functional; details: OVCAR-5
MDA-MB-435 = experiment: Growth inhibition of human MDA-MB-435 cells; type: functional
MDA-MB-468 = experiment: Growth inhibition of human MDA-MB-468 cells; type: functional
[16] = Growth inhibition of human SF295 cells; type: functional; details: SF-295
SR = experiment: Growth inhibition of human SR cells; type: functional
HT-29 = experiment: Growth inhibition of human HT-29 cells; type: functional
CAKI-1 = experiment: Growth inhibition of human CAKI-1 cells; type: functional
HOP-62 = experiment: Growth inhibition of human HOP62 cells; type: functional
CCRF-CEM = experiment: Growth inhibition of human CCRF-CEM cells; type: functional
MCF7 = experiment: Growth inhibition of human MCF7 cells; type: functional
[17] = Growth inhibition of human SF539 cells; type: functional; details: SF-539
PC-3 = experiment: Growth inhibition of human PC3 cells; type: functional
[18] = Growth inhibition of human EKVX cells; type: functional
NCI-H226 = experiment: Growth inhibition of human NCI-H226 cells; type: functional
[19] = Growth inhibition of human Hs 578T cells; type: functional
SF-268 = experiment: Growth inhibition of human SF268 cells; type: functional
SNB-19 = experiment: Growth inhibition of human SNB19 cells; type: functional
[20] = Growth inhibition of human RXF393 cells; type: functional; details: RXF 393
SW-620 = experiment: Growth inhibition of human SW620 cells; type: functional
RPMI-8226 = experiment: Growth inhibition of human RPMI8226 cells; type: functional
SK-MEL-2 = experiment: Growth inhibition of human SK-MEL-2 cells; type: functional
KM12 = experiment: Growth inhibition of human KM12 cells; type: functional
A498 = experiment: Growth inhibition of human A498 cells; type: functional

Sequence of Proteasome Macropain subunit (Homo sapiens) (P49721 whole entry): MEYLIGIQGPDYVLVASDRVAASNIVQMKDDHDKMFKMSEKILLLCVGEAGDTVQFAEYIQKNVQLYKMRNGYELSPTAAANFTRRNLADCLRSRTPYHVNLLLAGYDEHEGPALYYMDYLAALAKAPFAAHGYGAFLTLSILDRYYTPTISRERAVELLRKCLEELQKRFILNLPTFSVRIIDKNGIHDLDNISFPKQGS

Compound: CC(C)C[C@H](NC(=O)Cn1cc(Br)c2ncccc2c1=O)B(O)O
- Ki (Chymotrypsinogen A): Not Active
- inhibition [1]: inactive

Compound: CC(C)C[C@H](NC(=O)[C@H](Cc1ccccc1)NC(=O)c1cnccn1)B(O)O [BORTEZOMIB]
- GI50 [2]: 0.91 nM
- GI50 (SN12C): 1.1 nM
- GI50 (NCI-H23): 1 nM
- GI50 [3]: 0.55 nM
- GI50 (U-251): 1.55 nM
- GI50 (NCI-H460): 4.47 nM
- GI50 (SK-MEL-5): 0.68 nM
- GI50 [4]: 0.59 nM
- GI50 [5]: 1.51 nM
- GI50 (Malme-3M): 0.45 nM
- GI50 [6]: 0.6 nM
- Ki (Chymotrypsinogen A; read-out: Ki): 2400 nM
- GI50 [7]: 1 nM
- GI50 [8]: 2.63 nM
- GI50 [9]: 12.3 nM
- GI50 (DU-145): 1.7 nM
- GI50 (HCT-116): 0.6 nM
- GI50 (M14): 0.93 nM
- GI50 [10]: 1.95 nM
- GI50 (SK-MEL-28): 0.46 nM
- GI50 [11]: 1.05 nM
- GI50 (A549): 3.09 nM
- GI50 (NCI-H522): 1.44 nM
- GI50 [12]: 0.51 nM
- GI50 [13]: 0.78 nM
- GI50 (K562): 1.17 nM
- GI50 (COLO 205): 1.23 nM
- GI50 (786-0): 1.44 nM
- GI50 (T47D): 0.6 nM
- GI50 (IGROV-1): 2.24 nM
- GI50 (NCI-H322M): 17.8 nM
- GI50 [14]: 0.54 nM
- GI50 (ACHN): 0.79 nM
- GI50 (SK-OV-3): 13.8 nM
- GI50 (MDA-MB-231): 1.26 nM
- GI50 (TK-10): 1 nM
- GI50 (SNB-75): 2.04 nM
- GI50 (HL-60(TB)): 1.9 nM
- GI50 [15]: 1.55 nM
- GI50 (MDA-MB-435): 0.44 nM
- GI50 (MDA-MB-468): 1.48 nM
- GI50 [16]: 1.7 nM
- GI50 (SR): 0.85 nM
- GI50 (HT-29): 0.95 nM
- GI50 (CAKI-1): 0.66 nM
- GI50 (HOP-62): 4.47 nM
- GI50 (CCRF-CEM): 0.35 nM
- GI50 (MCF7): 0.55 nM
- GI50 [17]: 0.59 nM
- GI50 (PC-3): 2.63 nM
- GI50 [18]: 3.02 nM
- GI50 (NCI-H226): 0.46 nM
- GI50 [19]: 1.02 nM
- GI50 (SF-268): 1.17 nM
- GI50 (SNB-19): 2.04 nM
- GI50 [20]: 0.71 nM
- GI50 (SW-620): 0.55 nM
- GI50 (RPMI-8226): 0.23 nM
- GI50 (SK-MEL-2): 1.07 nM
- GI50 (KM12): 1.7 nM
- GI50 (A498): 0.48 nM
